The sample as a whole holds a higher share of hits than the screen did.
H69AR inhibit: proliferation blockers of H69AR lung cancer cells, primary screen, cell-based, human, 86K library; viability, % at 10 µM; H69AR lung tumor viability, ATP luminescence, 72 h; hits give low values; 85,000 compounds, 6% hits;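 active = viability at or below 40%; inactive = viability above 40%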;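 also: multidrug resistant small cell line overexpressing MRP-1 efflux transporter; 100% = mean luminescence of untreated control wells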
HCT116 bCat-KO: primary screen for growth suppressors in beta-catenin knockout HCT116 cells (colon tumor, human); HCT116 beta-catenin knockout viability, CellTiter-Glo, 60 h; hits give low values; 140,000 compounds, 1.5% hits; AID 818, 2007; viability, % at 10 µM;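 active = viability at or under a set limit, the compound median less 4 SD, cut at about 6% in these data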;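 also: 0% = Hyamine 1622 control at 20 µM and 100% = untreated cell control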
Phagocyt inh: inhibitors of macrophage phagocytosis, primary screen, imaging, J774A.1 cells, IgG beads. J774A.1 macrophage IgG-bead phagocytosis. inhibition, % at 5 µM. 110,000 compounds, 0.07% hits;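 active = inhibition above the mean of the plate negative controls plus 5 SD, cut at about 13% in these data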;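 also: phagocytic index as fraction of beads internalized from green versus red external bead signal; plate controls were DMSO negative control for no effect and cytochalasin-D positive control for full effect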
Fibroblast inh: antiproliferative effect on LL 47 fibroblasts – human, LL 47 cells, CellTiter-Glo luminescence, primary screen; viability, % at 10 µM; AID 719, 2007; LL 47 human lung fibroblast viability, ATP luminescence; hits give low values; 85,000 compounds, 1.1% hits;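 active = viability at or below 50% in the single dose screen; inactive = viability above 50%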;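 also: compound exposure lasted 72 h before the ATP readout; 100% = median luminescence of untreated cell-only wells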
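Material: Human LL 47 lung fibroblast cells | Input: 1,150 cells/well | Buffer or medium: IMEM plus 15% FBS | Compound dosing: 0.1% DMSO in all compound wells | Times: Overnight cell rest, 72 h compound treatment at 37 °C | Signal: CellTiter-Glo luminescence measuring cellular ATP | Measure: % viability versus median cells-only luminescence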
HUVEC prolif 384: inhibitors of HUVEC proliferation, primary screen, cell-based, 384-well | 86,000 compounds, 1.1% hits | CellTiter-Glo luminescence, 72 h; hits give low values | viability, % at 10 µM (by protocol) | AID 648, 2007;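 active = viability at or below 30%; inactive = viability above 30%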;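 also: 100% = median luminescence of DMSO-only cell control wells on each plate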
HCT116 PTEN-null: growth suppression of PTEN-null HCT116, primary screen, cell-based, CellTiter-Glo | HCT116 PTEN-null viability, 60 h; hits give low values | viability, % at 10 µM | 140,000 compounds, 1.2% hits | AID 827, 2007;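 active = viability at or below a set limit, 4 SD under the median of all tested compounds, cut at about 3.7% in these data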;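 also: PTEN knockout HCT116 line with beta catenin targeted HCT116 as companion control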
* = called active by the depositor; x = no result given; [ ] = dose if it differs, or a comment.

SMILES	H69AR inhibit	HCT116 bCat-KO	Phagocyt inh	Fibroblast inh	HUVEC prolif 384	HCT116 PTEN-null
CCN1C(=O)C(CC(=O)Nc2ccc(Br)cc2)N(CCCc2ccccc2)C1=S (centres undefined)	x	33	x	x	x	23
CCCc1nnc(NC(=O)CCC(=O)N2CCN(C3c4ccccc4-c4ccccc43)CC2)s1	x	84	-4	x	x	89
CN(C)c1ccc(C(=O)c2ccc(N(C)C)c(N)c2)cc1N	22*	78	0	85	78	87
Cc1ccc(-c2nnc(Nc3ccccc3)c3ccccc23)cc1S(=O)(=O)NCC1CCCO1 (centres undefined)	x	77	x	x	x	68
O=C(Nc1ccc(O)c(-c2nc3ccccc3o2)c1)C1(c2ccc(Br)cc2)CCCC1	x	68	-11	x	x	63
COc1ccc(CCNc2cc(C)nc3c(-c4ccccc4)cnn23)cc1OC	x	52	-8	x	x	43
CCOC(=O)c1nn(-c2ccc(F)cc2)c2nc(Nc3ccccc3)cc(=O)n12	x	94	-2	x	x	94
Cc1csc(SCC(=O)Nc2sc3c(c2C#N)CCC3)n1	32*	48	1	94	78	47
COc1ccc(CCNC(=O)COC(=O)/C=C/c2ccc(OCC#N)c(OC)c2)cc1OC	x	99	0	x	x	92
c1ccc(CN2CCN(C3=Nc4cccc5cccc3c45)CC2)cc1	35*	14	x	89	37	13
COc1ccc(CC(=O)Nc2cc(C)c3c(=O)oc4ccccc4c3n2)cc1	22*	x	0	64	69	x
Cc1ccccc1S(=O)(=O)Cc1ccc(C(=O)N2CCN(c3ccc(F)cc3)CC2)o1	34*	60	0	93	92	64
CC#CC[N+](C)(C)CCCCCCCCCCCC	x	0.8*	13	x	x	0.6*
COc1ccc(-c2cc(-c3n[nH]c(=S)n3-c3ccccc3OC)[nH]n2)cc1	x	101	-5	x	x	95
CCc1nc(N)c(C#N)c(-c2ccc(F)cc2)c1C	92	95	-1	105	100	89
c1ccc(-c2cn3c4c(sc3n2)CCCC4)cc1	21*	44	0	67	52	46
O=C(Nc1cccc(Cl)c1)N(Cc1nc2ccccc2c(=O)[nH]1)Cc1cccs1	x	49	-2	x	x	39
CC(=O)/C=C/c1ccc2ccccc2n1	0.8*	1.5*	x	7.4*	30*	1.2*
[O-]C1=N/[N+](=C/c2ccccc2Cl)CC1	98	94	-2	99	96	104
COc1ccc(C(c2sc3ncnn3c2O)N2CC(C)OC(C)C2)cc1OC (centres undefined)	97	96	x	88	29*	99
COc1ccccc1CN=Cc1[nH]c2ccc(Br)c(Cl)c2c1O	25*	20	0	95	71	58
COc1ccccc1NC(=O)C(C)NS(=O)(=O)c1ccc(Cl)cc1 (centres undefined)	85	91	1	93	84	103
CCOC(=O)c1c(NC(=O)CSc2nnnn2-c2ccc(OC)cc2)sc(C)c1C	30*	79	2	96	75	88
COc1ccc(NS(=O)(=O)c2ccc(NS(=O)(=O)c3ccc(SC)cc3)cc2)c(OC)c1	55	90	1	101	85	x
COc1ccc(Nc2nnc(SCC(=O)c3cc(C)n(CC4CCCO4)c3C)s2)cc1 (centres undefined)	x	84	4	x	x	73
SMILES	H69AR inhibit	HCT116 bCat-KO	Phagocyt inh	Fibroblast inh	HUVEC prolif 384	HCT116 PTEN-null
Cn1c(C(=O)N2CCN(Cc3ccc4c(c3)OCO4)CC2)cc2c(=O)n(C)c3ccccc3c21	38*	33	-1	92	82	36
Cc1n[nH]c(=O)nc1Nc1ccc(O)cc1	97	95	-1	105	94	107
Cc1ccc(S(=O)(=O)N2c3ccccc3-c3c(ssc3=S)C2(C)C)cc1	x	72	-10	x	x	66
COc1ccc(N2CCN(Cc3nc(N)nc(Nc4ccccc4OC)n3)CC2)cc1	7.7*	86	-3	103	98	96
CC(=O)/C(=C/c1ccc(N(C)C)cc1)C(=O)c1ccccc1	x	95	26*[artifact]	x	x	91
CCC(=O)Nc1cccc(NC(=O)c2cccc([N+](=O)[O-])c2)c1	x	87	0	x	x	86
CCCn1c(CNc2ccc(Br)cc2)nc2ccccc21	97	55	0	88	98	64
O=C(Nc1ccc2oc(Cc3ccc(Cl)cc3)nc2c1)c1cccnc1	36*	56	-1	92	80	59
Brc1ccc2[nH]c3c(N4CCc5ccccc5C4)ncnc3c2c1	6.3*	22	0	78	55	18
CCCn1c(/N=C/c2cc(OC)ccc2O)nc2ccccc21	40*	80	-1	108	82	77
Oc1ccc(-c2n[nH]c(=S)n2-c2ccc3c(c2)OCCO3)cc1	x	90	-8	x	x	89
CC(=O)N1CCN(c2nc3cc4c(cc3nc2NS(=O)(=O)c2ccccc2)OCCO4)CC1	76	92	x	100	88	92
COc1ccc(Br)cc1CN(C)CC(=O)Nc1c(Cl)cccc1Cl	x	74	2	x	x	74
O=C(CCN1CCN(Cc2ccccc2)CC1)Nc1ccc(OCc2ccccc2)cc1	29*	70	0	87	8.7*	70
Cc1cc(C)cc(NC(=O)CN2CCCN(S(=O)(=O)c3ccc(Br)s3)CC2)c1	53	53	-1	87	66	58
C/C(=N\NC(=S)Nc1cc(S(=O)(=O)N2CCOCC2)ccc1Cl)c1ccccc1F	x	59	1	x	x	60
COc1ccc2c(c1)c(=O)oc1cc3occ(C(C)(C)C)c3cc12	13*	95	-1	58	40	87
Cc1cccc(CSc2cccc3cccnc23)c1	x	4.9*	x	x	x	2.8*
Cc1c(OCc2ccccc2)c(=O)ccn1Cc1ccc(Cl)cc1	3.9*	55	-1	85	63	63
COc1ccc(OC)c(C(C)NC(C)=O)c1 (centres undefined)	100	102	-1	103	91	108
CCC(=O)NC(NC(=S)Nc1c(C)n(C)n(-c2ccccc2)c1=O)C(Cl)(Cl)Cl (centres undefined)	x	99	4	x	x	103
CSc1cc(-c2ccc(Cl)cc2)n(Cc2ccccc2)c(=O)c1C#N	5.4*	90	0	27*	8.8*	94
Cc1cc(OCCCCCNCCO)cc(C)c1Cl	37*	14	-1	75	73	3.6*
Cn1c(CCNC(=O)c2cccs2)nnc1SCC(=O)Nc1nc(-c2ccccc2)cs1	83	97	1	101	81	91
